pIC50: −log10 of the molar value.
What was measured:
Histone deacetylase 8 = target: T1, Histone deacetylase 8 (Homo sapiens, UniProt Q9BY41); assay: Inhibition of recombinant human HDAC8 assessed as decrease in deacetylation of FLUOR DE LYS substrate preincubated for 10 mins followed by substrate addition and measured after 30 mins by fluorescence based assay
T1 sequence (Q9BY41 whole entry): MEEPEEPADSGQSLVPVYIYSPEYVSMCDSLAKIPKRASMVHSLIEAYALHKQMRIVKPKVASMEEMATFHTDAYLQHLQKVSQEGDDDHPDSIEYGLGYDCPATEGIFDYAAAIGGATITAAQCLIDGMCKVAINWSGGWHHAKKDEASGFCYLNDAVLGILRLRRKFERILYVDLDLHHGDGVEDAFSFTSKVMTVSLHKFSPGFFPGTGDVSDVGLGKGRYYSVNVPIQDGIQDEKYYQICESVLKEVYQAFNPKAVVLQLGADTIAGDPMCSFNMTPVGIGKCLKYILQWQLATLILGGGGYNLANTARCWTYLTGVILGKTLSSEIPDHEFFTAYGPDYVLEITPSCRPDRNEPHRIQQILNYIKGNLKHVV

HCT-116 [1] = assay: Antiproliferative activity against human HCT116 cells assessed as growth inhibition at 8 uM after 72 hrs by CCK-8 assay relative to control; type: functional; conditions: HCT-116, 72 h, read-out: GI
A549 [2] = assay: Antiproliferative activity against human A549 cells assessed as decrease in cell viability after 72 hrs by CCK-8 assay; type: functional, cell-based; conditions: A549, 72 h
Summary of the method: (§1)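 Cells grown to 70–85% confluence (A375, A549, HCT116 in RPMI1640; HeLa, SMMC7721 in DMEM; 10% FBS, 37 °C, 5% CO2), seeded 4000/well, dosed after 12 h across a concentration range, incubated 72 h, then CCK-8 for 1 h; absorbance at 450 nm. IC50 as mean ± SD of three separate experiments.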

HCT-116 [3] = assay: Antiproliferative activity against human HCT116 cells assessed as decrease in cell viability after 72 hrs by CCK-8 assay; type: functional, cell-based; conditions: HCT-116, 72 h; summary of the method: as §1
A549 [4] = assay: Induction of apoptosis in human A549 cells assessed as late apoptotic cells at 1 uM after 48 hrs by Annexin V-FITC/propidium iodide staining based flow cytometry (reference value: 0.637%); type: functional
Summary of the method: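 A549 seeded 4×10⁶ cells/well, dosed after 12 h with compound at various concentrations, harvested after 48 h. Resuspended in annexin-binding buffer, stained with Annexin V-FITC and propidium iodide for 15 min in the dark, analysed by flow cytometry; means of three separate experiments.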

A549 [5] = assay: Cell cycle arrest in human A549 cells assessed as accumulation of cells at G2/M phase at 1 uM after 48 hrs by propidium iodide staining-based flow cytometry (reference value: 13.62%); type: functional
A549 [6] = assay: Cell cycle arrest in human A549 cells assessed as accumulation of cells at S phase at 2 uM after 48 hrs by propidium iodide staining-based flow cytometry (reference value: 12.83%); type: functional
[7] = AUC (0 to t) in ICR mouse at 4 mg/kg, iv after 0.08 to 24 hrs by LC-MS/MS analysis; type: ADME, organism-based; parameters: time upper 24 hr, dose 4 mg/kg, time lower 0.08 hr, route intravenous; conditions: in vivo
Summary of the method: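 Male ICR mice (29.7~37.4 g), single iv dose 4 mg/kg in DMSO:40% SBE-β-CD 20:80 (v/v). Retro-orbital blood at 0.08–24 h into EDTA-K2 tubes; plasma protein-precipitated with acetonitrile containing internal standards, analysed by LC-MS/MS; n=3 per time point; noncompartmental analysis.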

A549 [8] = assay: Cell cycle arrest in human A549 cells assessed as increase in accumulation of cells at G2/M phase after 48 hrs by propidium iodide staining-based flow cytometry; type: functional

pIC50 (Histone deacetylase 8)	pIC50 (A549 [2])	pIC50 (HCT-116 [3])	AUC(0-t) [7]	Compound	inhibition of growth at 8 µM (HCT-116 [1])	Activity (A549 [4])	Activity (A549 [5])	Activity (A549 [6])	Activity (A549 [8])
< 4.49	5.52	5.76	868 ng·h/mL	CCc1ccc(SCc2ccc(C(=O)Nc3ccccc3N)cc2)cc1	79.1%	14.6%	59.87%	9.52%	Dose-dependent effect
< 4.49	5.59	5.79	737 ng·h/mL	COc1ccc(SCc2ccc(C(=O)Nc3ccccc3N)cc2)cc1	90.1%	10.8%	38.3%	12.64%	Dose-dependent effect

— ChEMBL document CHEMBL4396885, “Thioether-based 2-aminobenzamide derivatives: Novel HDAC inhibitors with potent in vitro and in vivo antitumor activity” (Eur J Med Chem, 2019)
